Experimental data from ChEMBL document CHEMBL1148000, “Naphthyl piperazines with dual activity as 5-HT1D antagonists and 5-HT reuptake inhibitors” (Bioorg Med Chem Lett, 2007).
The source made the active and inactive calls. The calls are words filed in the database; no cut-off is given here.

Assays:
[1] = system: Hypothalamus; assay: Increase in extracellular 5HT level in guinea pig hypothalamus at 10 mg/kg, po after 3 hrs; assay type: functional, organism-based; design: dose 10 mg/kg; conditions: Cavia porcellus
Procedure, shortened: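 Microdialysis was done in the hypothalamus of freely moving guinea pigs. Dosing was 10 mg/kg po. Extracellular 5-HT is expressed as a percentage of a pre-injection control period, assessed over 3 h post-dose, as means + SEM.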

[2] = target: T1, 5-hydroxytryptamine receptor 1D (Homo sapiens, UniProt P28221); assay: Functional antagonism of 5-HT-stimulated GTP-gamma-[35S] binding to human 5HT1D expressed in LM(tk-) cells at 30 nM; design: scale not given: the % may be the effect or the level left
T1 sequence (P28221 whole entry): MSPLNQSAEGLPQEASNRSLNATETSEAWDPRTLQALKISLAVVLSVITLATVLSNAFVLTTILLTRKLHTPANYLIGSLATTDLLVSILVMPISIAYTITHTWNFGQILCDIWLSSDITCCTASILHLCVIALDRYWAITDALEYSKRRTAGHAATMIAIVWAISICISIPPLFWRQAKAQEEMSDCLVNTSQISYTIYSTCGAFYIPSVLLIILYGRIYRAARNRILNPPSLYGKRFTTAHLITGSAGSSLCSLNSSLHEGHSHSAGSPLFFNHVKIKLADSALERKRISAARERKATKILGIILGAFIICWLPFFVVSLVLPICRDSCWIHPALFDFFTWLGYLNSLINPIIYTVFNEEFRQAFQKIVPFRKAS

[3] = target: Sodium-dependent serotonin transporter (Homo sapiens, UniProt P31645); assay: Displacement of [3H]citalopram from human 5HT transporter expressed in HEK293 cells; assay type: cell-based
Sodium-dependent serotonin transporter, sequence (P31645 whole entry): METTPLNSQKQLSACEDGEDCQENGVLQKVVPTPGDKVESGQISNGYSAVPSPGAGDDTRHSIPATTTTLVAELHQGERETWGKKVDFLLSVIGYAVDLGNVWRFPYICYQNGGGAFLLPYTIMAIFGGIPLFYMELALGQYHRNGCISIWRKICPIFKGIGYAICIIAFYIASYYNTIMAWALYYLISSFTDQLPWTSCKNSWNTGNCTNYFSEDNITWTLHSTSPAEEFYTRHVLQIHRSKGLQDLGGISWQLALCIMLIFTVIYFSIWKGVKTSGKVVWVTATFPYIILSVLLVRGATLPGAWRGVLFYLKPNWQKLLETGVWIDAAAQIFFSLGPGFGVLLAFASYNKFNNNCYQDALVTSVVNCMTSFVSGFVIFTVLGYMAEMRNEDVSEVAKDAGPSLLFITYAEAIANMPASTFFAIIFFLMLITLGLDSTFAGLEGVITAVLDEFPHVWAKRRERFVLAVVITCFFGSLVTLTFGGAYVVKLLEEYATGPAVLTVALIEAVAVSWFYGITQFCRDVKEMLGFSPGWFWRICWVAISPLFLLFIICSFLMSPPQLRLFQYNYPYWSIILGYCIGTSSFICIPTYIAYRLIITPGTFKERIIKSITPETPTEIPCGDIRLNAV
Procedure, shortened: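 Human serotonin transporter was expressed in HEK293 cells. Inhibition was measured as displacement of [3H]-citalopram. Ki (nM) is the mean of runs in triplicate.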

[4] = target: T1, 5-hydroxytryptamine receptor 1D; assay: Displacement of [3H]GR-125743 from human 5HT1D expressed in LM(tk-) cells; assay type: cell-based
Procedure, shortened: (§1)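 Human 5-HT1B or 5-HT1D receptors were cloned into L-M(tk-) cells, and membrane homogenates were prepared from these cells. Binding used [3H]-GR125743 as radioligand. Ki (nM) is the mean of runs in triplicate.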

[5] = target: T2, 5-hydroxytryptamine receptor 1A (Homo sapiens, UniProt P08908); assay: Displacement of [3H]8-OH-DPAT from human 5HT1A expressed in LM(tk-) cells; assay type: cell-based
T2 sequence (P08908 whole entry): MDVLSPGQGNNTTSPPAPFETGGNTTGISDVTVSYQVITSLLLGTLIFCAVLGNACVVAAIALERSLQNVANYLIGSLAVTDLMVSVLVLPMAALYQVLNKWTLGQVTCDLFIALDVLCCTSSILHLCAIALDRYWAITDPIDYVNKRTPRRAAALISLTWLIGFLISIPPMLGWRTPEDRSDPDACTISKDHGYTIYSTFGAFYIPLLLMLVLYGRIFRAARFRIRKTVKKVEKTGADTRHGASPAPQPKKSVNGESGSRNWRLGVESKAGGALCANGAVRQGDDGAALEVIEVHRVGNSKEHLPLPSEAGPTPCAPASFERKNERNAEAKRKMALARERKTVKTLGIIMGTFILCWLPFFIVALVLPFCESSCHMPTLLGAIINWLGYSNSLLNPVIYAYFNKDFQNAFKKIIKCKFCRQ
Procedure, shortened: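 Human 5-HT1A was cloned into L-M(tk-) cells, and membrane homogenates were prepared. Binding used [3H]-8-OH-DPAT as radioligand. Ki (nM) is the mean of runs in triplicate.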

[6] = target: D(2) dopamine receptor (Rattus norvegicus, UniProt P61169); assay: Displacement of [3H]raclopride from dopamine D2 receptor in rat caudate membranes; assay type: cell membranes, Membrane
D(2) dopamine receptor, sequence (P61169 whole entry): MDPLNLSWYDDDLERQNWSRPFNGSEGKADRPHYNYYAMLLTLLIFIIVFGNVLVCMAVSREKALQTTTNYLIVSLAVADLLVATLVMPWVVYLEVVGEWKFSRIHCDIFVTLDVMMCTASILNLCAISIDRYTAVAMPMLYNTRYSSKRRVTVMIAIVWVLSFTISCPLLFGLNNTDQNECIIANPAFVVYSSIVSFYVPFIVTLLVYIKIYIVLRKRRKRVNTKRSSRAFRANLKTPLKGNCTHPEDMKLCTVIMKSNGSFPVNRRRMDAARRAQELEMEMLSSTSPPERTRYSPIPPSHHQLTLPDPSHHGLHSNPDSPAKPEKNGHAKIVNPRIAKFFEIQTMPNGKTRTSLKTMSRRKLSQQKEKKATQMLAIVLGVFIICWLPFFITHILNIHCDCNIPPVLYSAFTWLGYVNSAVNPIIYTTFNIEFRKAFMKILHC
Procedure, shortened: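 D2 binding was measured in rat caudate membranes with [3H]-raclopride. Ki (nM) is the mean of runs in triplicate.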

[7] = target: T3, Adrenergic receptor alpha-1 (Rattus norvegicus, UniProt P15823+P23944+P43140); assay: Displacement of [3H]prazosin from adrenergic alpha-1 receptor in rat cortical membranes; assay type: cell membranes, Membrane
T3 sequence (P15823 whole entry): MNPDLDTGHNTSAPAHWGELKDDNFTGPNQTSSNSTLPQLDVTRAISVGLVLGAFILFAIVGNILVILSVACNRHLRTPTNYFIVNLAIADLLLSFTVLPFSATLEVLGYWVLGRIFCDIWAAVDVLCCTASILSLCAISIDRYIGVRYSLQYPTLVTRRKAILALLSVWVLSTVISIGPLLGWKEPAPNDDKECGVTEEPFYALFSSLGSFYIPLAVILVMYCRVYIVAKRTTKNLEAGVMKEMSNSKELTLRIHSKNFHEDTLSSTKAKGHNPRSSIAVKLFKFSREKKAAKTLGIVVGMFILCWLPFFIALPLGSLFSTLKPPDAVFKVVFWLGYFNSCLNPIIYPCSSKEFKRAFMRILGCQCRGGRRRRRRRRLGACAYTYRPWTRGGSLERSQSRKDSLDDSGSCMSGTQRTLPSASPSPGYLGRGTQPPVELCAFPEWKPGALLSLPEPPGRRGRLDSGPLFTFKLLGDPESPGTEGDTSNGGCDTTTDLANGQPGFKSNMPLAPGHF
T3 sequence (P23944 whole entry): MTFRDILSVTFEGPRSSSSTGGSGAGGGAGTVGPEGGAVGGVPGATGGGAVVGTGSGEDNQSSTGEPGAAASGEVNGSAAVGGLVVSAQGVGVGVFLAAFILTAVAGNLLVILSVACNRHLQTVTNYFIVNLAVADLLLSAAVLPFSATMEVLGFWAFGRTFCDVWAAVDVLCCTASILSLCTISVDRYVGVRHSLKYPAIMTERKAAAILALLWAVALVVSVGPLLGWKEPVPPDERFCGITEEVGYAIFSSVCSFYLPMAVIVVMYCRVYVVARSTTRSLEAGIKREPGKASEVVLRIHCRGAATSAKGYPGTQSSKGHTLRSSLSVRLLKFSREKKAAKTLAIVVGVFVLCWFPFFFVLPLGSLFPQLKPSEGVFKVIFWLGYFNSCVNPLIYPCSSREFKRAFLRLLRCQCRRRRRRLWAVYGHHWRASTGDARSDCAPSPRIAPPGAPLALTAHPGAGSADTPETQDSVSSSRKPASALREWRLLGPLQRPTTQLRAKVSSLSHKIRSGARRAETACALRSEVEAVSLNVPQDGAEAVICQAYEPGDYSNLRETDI
T3 sequence (P43140 whole entry): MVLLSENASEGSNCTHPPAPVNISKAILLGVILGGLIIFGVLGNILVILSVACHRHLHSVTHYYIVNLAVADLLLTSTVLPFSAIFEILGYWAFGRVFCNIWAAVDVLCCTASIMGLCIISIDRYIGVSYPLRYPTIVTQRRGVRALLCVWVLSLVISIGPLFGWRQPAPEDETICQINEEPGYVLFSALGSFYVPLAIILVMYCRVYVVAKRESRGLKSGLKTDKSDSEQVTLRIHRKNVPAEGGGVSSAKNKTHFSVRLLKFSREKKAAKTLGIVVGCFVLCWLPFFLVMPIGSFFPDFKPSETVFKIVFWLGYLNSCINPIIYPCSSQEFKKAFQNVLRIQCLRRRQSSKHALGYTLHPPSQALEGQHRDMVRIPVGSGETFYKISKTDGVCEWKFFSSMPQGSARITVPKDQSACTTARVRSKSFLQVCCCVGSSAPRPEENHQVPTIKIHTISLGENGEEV
Procedure, shortened: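 Rat cortex membranes were used, with [3H]-prazosin as radioligand for α1 binding. Ki (nM) is the mean of runs in triplicate.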

[8] = target: 5-hydroxytryptamine receptor 1B (Homo sapiens, UniProt P28222); assay: Displacement of [3H]GR-125743 from human 5HT1B expressed in LM(tk-) cells; assay type: cell-based; procedure, shortened: as §1
5-hydroxytryptamine receptor 1B, sequence (P28222 whole entry): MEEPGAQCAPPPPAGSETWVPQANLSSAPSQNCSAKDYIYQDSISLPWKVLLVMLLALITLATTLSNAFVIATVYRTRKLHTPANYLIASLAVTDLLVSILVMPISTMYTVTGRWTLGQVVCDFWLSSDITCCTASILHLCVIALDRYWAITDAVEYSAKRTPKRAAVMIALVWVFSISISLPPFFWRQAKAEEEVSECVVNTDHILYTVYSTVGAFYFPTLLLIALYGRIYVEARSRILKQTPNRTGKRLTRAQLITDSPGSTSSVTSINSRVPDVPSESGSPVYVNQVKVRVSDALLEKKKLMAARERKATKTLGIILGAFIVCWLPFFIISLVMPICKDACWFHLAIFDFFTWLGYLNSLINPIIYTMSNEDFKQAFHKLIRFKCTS

[9] = target: T1, 5-hydroxytryptamine receptor 1D; assay: Antagonist activity at human 5HT1D expressed in LM(tk-) cells by [35S]GTPgamma binding assay; assay type: functional, cell-based
Procedure, shortened: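 5-HT dose–response curves for [35S]GTPγS binding were run in LM(tk-) cells stably expressing the human 5-HT1D receptor. Antagonism was read as the rightward shift of these curves. Results are given as KB or as % displacement at 30 nM.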

With C[C@H]1CN(c2cccc3cc(C#N)ccc23)CCN1CC[C@@H]1OCCc2cc(C(N)=O)ccc21 the Activity [1] was “Active”, the Activity [2] was 124% and the Ki [3] was 2.2 nM. The Ki [4] was 0.9 nM, the Ki [5] was 26 nM and the Ki [6] was 287 nM. It also gave a Ki [7] of 353 nM and a Ki [8] of 21 nM.

For C[C@H]1CN(c2cccc3cc(F)ccc23)CCN1CC[C@@H]1OCc2cc(C(N)=O)ccc21, the Ki [3] was 1.3 nM, the Ki [4] was 14 nM and the Ki [5] was 13 nM. For the same compound, the Ki [6] was 26 nM, the Kb [9] was 0.05 nM and the Ki [7] was 64 nM. It also gave a Ki [8] of 114 nM.

C[C@@H]1CN(c2cccc3cc(F)ccc23)CCN1CCC1OCCc2cc(C(N)=O)ccc21 (some centres undefined) showed a Ki [3] of 0.8 nM, a Ki [4] of 56 nM and a Ki [6] of 4.7 nM. For the same compound, the Kb [9] was 0.01 nM, the Ki [7] was 16 nM and the Ki [8] was 281 nM.

Work on NC(=O)c1ccc2c(c1)CCO[C@H]2CCN1CCN(c2ccc3cc(F)ccc3c2)CC1 yielded a Ki [3] of 8.1 nM, a Ki [4] of 10 nM and a Ki [6] of 704 nM. The Kb [9] was 0.86 nM, the Ki [7] was 96 nM and the Ki [8] was greater than 1000 nM.

In the case of C[C@H]1CN(c2cccc3cc(C#N)ccc23)CCN1CC[C@H]1OCc2cc(C(N)=O)ccc21, the Ki [3] is reported as 1.3 nM, the Ki [4] is reported as 1.8 nM and the Ki [6] is reported as 346 nM. For the same compound, the Kb [9] was 0.18 nM, the Ki [7] was 338 nM and the Ki [8] was 88 nM.

Compound C[C@@H]1CN(c2cccc3cc(F)ccc23)CCN1CC[C@H]1OCCc2cc(C(N)=O)ccc21 has a Ki [3] of 7.4 nM, a Ki [4] of 88 nM and a Ki [5] of 105 nM. For the same compound, the Ki [6] was 78 nM, the Kb [9] was 11.1 nM and the Ki [7] was 74 nM. It also gave a Ki [8] of 91 nM.

With N#Cc1ccc2c(N3CCN(CC[C@@H]4OCCc5cc(C(N)=O)ccc54)CC3)cccc2c1 the Activity [2] was 101%, the Ki [3] was 5.7 nM and the Ki [4] was 1 nM. The Ki [5] was 16 nM, the Ki [6] was 88 nM and the Ki [7] was 178 nM. For the same compound, the Ki [8] was 15 nM.

NC(=O)c1ccc2c(c1)CCOC2CCN1CC=C(c2c[nH]c3cc(F)ccc23)CC1 (centres undefined) showed a Ki [3] of 0.1 nM, a Ki [4] of 8 nM and a Ki [6] of 42 nM. It also gave a Kb [9] of 4.3 nM, a Ki [7] of 0.7 nM and a Ki [8] of 203 nM.

C[C@H]1CN(c2cccc3cc(F)ccc23)CCN1CC[C@H]1OCc2cc(C(N)=O)ccc21 was tested, and the Ki [3] was 8.8 nM, the Ki [4] was 67 nM and the Ki [5] was 13 nM. It also gave a Ki [6] of 107 nM, a Kb [9] of 1.9 nM and a Ki [7] of 43 nM. The Ki [8] was greater than 1000 nM.

C[C@@H]1CN(c2cccc3cc(F)ccc23)CCN1CC[C@@H]1OCCc2cc(C(N)=O)ccc21 showed a Ki [3] of 3 nM, a Ki [4] of 7 nM and a Ki [5] of 115 nM. For the same compound, the Ki [6] was 71 nM, the Kb [9] was 0.01 nM and the Ki [7] was 80 nM. It also gave a Ki [8] of 103 nM.

Compound C[C@H]1CN(c2ccc3cc(F)ccc3c2)CCN1CC[C@@H]1OCCc2cc(C(N)=O)ccc21 has a Ki [3] of 2.1 nM, a Ki [4] of 14 nM and a Ki [5] of 307 nM. It also gave a Ki [6] of 1170 nM, a Kb [9] of 4.05 nM and a Ki [7] of 91 nM. For the same compound, the Ki [8] was greater than 1000 nM.
